Source: PubChem BioAssay
The source made the active and inactive calls.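 The calls were made as follows, unless noted: active = GFP response above 150% of the DMSO level; inconclusive = fewer than 70 events counted for a yeast strain; inactive = the rest.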

Legend:
[1] = RPL19A-GFP modulators, yeast TOR pathway, confirmation, cell-based, S. cerevisiae, flow cytometry, cherry picks, mother/daughter gates (AID 2270;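 active = GFP response below 50% of the DMSO control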); conditions: S. cerevisiae RPL19A-GFP strain, 3 h, at 10 µM, stronger effect = lower value, 100 = same GFP as DMSO wells
[2] = LAP4-GFP expression modulators in yeast, confirmation, cell-based, cherry picks, flow cytometry, mother/daughter gates (AID 2271;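 active = GFP response above 150% of the DMSO control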;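 also: ratio of sample to DMSO plate mean so 100% equals DMSO level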); conditions: S. cerevisiae LAP4-GFP strain, 3 h, at 10 µM, stronger effect = higher value, 100 means same as DMSO control
Summary of the method: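 Test system: GFP-fusion yeast strain / Amount: 0.2 OD600 cells / Buffer or medium: SC medium / Dosing: 10 µM single dose / Incubation: compound exposure 3 h at 30 °C, end-over-end rotation / Detection: HT flow cytometry, GFP fluorescence channel / Evaluation: median GFP fluorescence as percent of plate-mean DMSO wells / Control set: DMSO-only negative wells, rapamycin 400 ng/mL positive wells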

[3] = modulators of MEP2-GFP levels in yeast, confirmation, S. cerevisiae, flow cytometry GFP, cherry picks (AID 2272;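 active = GFP response above 150% of the DMSO control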;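 also: ratio of well signal to plate DMSO mean so 100% equals DMSO level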); conditions: S. cerevisiae MEP2-GFP strain, 3 h, at 10 µM, stronger effect = higher value
[4] = AGP1-GFP expression modulators, hit retest, confirmation, cell-based, flow cytometry, S. cerevisiae, cherry picks (AID 2273);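 also: median GFP channel fluorescence over the whole cell population gate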; conditions: S. cerevisiae AGP1-GFP strain, 3 h, at 10 µM
[5] = modulators of CIT2-GFP expression in yeast, confirmation, S. cerevisiae, GFP fusion, cherry picks, mother/daughter gates (AID 2274); conditions: S. cerevisiae CIT2-GFP strain, flow cytometry, 3 h, at 10 µM, stronger effect = higher value
[6] = measured here: daughter cell gate
[7] = measured here: mother cell gate
[8] = measured here: daughter cell gate response
[9] = measured here: mother cell gate response

Row | Structure (SMILES) | GFP response vs DMSO [1] | GFP response vs DMSO [1, 6] [%] | GFP response vs DMSO [1, 7] [%] | GFP response relative to DMSO [2] | GFP response relative to DMSO [2, 8] [%] | GFP response relative to DMSO [2, 9] [%] | GFP response vs DMSO [3] | GFP response, % of DMSO [4] | GFP response, % of DMSO [5] | GFP response, % of DMSO [5, 6] [%] | GFP response, % of DMSO [5, 7] [%]
1 | Cc1sc(NC(=O)c2cccs2)nc1-c1ccccc1 | 106% (inactive) | 95.7 | 105 | 110% (inactive) | 106 | 112 | 109% (inactive) | 97.5% (inactive) | 95.9% (inactive) | 93.8 | 95.6
2 | COc1ccc(CC2=C(O)c3ccccc3C(=O)C2=O)cc1 | 95.1% (inactive) | 91.3 | 96.1 | 129% (inactive) | 113 | 135 | 97.2% (inactive) | 97% (inactive) | 80.6% (inactive) | 81.6 | 80.4
3 | COC(=O)Nc1c(-c2ccccc2)nc2ccccn12 | 99.4% (inactive) | 98.1 | 98.9 | 107% (inactive) | 106 | 105 | 98.3% (inactive) | 93.7% (inactive) | 101% (inactive) | 99.1 | 101
4 | CCOC(=O)C1CCCN(C(=O)c2ccc(-c3ccc([N+](=O)[O-])cc3)o2)C1 (stereo unspecified) | 99.8% (inactive) | 100 | 98.4 | 101% (inactive) | 101 | 101 | 103% (inactive) | 99.3% (inactive) | 100% (inactive) | 97.6 | 102
5 | COC(=O)NC1CCC(CC2CCC(NC(=O)OC)CC2)CC1 (stereo unspecified) | 99% (inactive) | 98.9 | 99.4 | 92.8% (inactive) | 92.8 | 92.9 | 100% (inactive) | 94.7% (inactive) | 103% (inactive) | 105 | 103
6 | Cc1nnc(NC(=O)c2nc(S(=O)(=O)Cc3ccccc3)ncc2Cl)s1 | 95.1% (inactive) | 96.7 | 93.7 | 96.5% (inactive) | 99 | 98.4 | 99.3% (inactive) | 103% (inactive) | 104% (inactive) | 103 | 104
7 | COc1ccc(C(=O)NC(=S)Nc2ccc(CN3CCOCC3)cc2)cc1 | 101% (inactive) | 98.8 | 99.9 | 99.5% (inactive) | 99.1 | 99.4 | 99% (inactive) | 101% (inactive) | 98.8% (inactive) | 99.2 | 98.1
8 | CC(=O)Oc1c(C)cc(Cl)cc1C(=O)Nc1ccc([N+](=O)[O-])cc1Cl | 97% (inactive) | 96 | 98.2 | 91.2% (inactive) | 92 | 93 | 101% (inactive) | 97.9% (inactive) | 90.9% (inactive) | 93.7 | 89.8
9 | Cc1ccc(/C=N/NC(=O)c2ccccn2)s1 | 99.2% (inactive) | 97.1 | 97 | 99.5% (inactive) | 95.9 | 99.4 | 101% (inactive) | 95.1% (inactive) | 94.4% (inactive) | 93.8 | 94.4
10 | CS(=O)(=O)Nc1cccc(C2=NN(S(C)(=O)=O)C(c3ccc4c(c3)OCO4)C2)c1 (stereo unspecified) | 97.2% (inactive) | 98.9 | 98.7 | 99.2% (inactive) | 99.2 | 98.3 | 102% (inactive) | 99.5% (inactive) | 103% (inactive) | 103 | 103
11 | C=CCn1c(=O)c(C(=O)NCCc2ccccc2)c(O)c2ccccc21 | 98.4% (inactive) | 98.9 | 100 | 90.2% (inactive) | 89.6 | 91.9 | 96.2% (inactive) | 102% (inactive) | 99.7% (inactive) | 99.1 | 101
12 | CCn1c(=O)c(C(=O)NC(C)C)c(O)c2ccccc21 | 101% (inactive) | 98.7 | 101 | 101% (inactive) | 100 | 101 | 100% (inactive) | 97.8% (inactive) | 103% (inactive) | 99.7 | 103
13 | O=C(O)c1ccc(Sc2ccccn2)c([N+](=O)[O-])c1 | 98% (inactive) | 99.1 | 98.2 | 96.7% (inactive) | 97.6 | 95.1 | 102% (inactive) | 97% (inactive) | 99.7% (inactive) | 101 | 98.5
14 | COc1cc(NC(=O)c2cccc(F)c2)ccc1NC(=O)c1cc2ccccc2o1 | 97.8% (inactive) | 98.3 | 97.6 | 98.8% (inactive) | 99.3 | 97.5 | 102% (inactive) | 101% (inactive) | 97.8% (inactive) | 98.3 | 95.6
15 | COc1cccc2c1Oc1ncccc1N(C(=O)CCC(=O)NCc1ccccc1Cl)C2 | 95.6% (inactive) | 97.9 | 95.8 | 97% (inactive) | 97.5 | 96.2 | 99% (inactive) | 99.6% (inactive) | 103% (inactive) | 103 | 103
16 | CCOc1cc(/C=C2\C(=N)N3N=C(S(=O)(=O)CC)SC3=NC2=O)ccc1OC(=O)c1ccco1 | 104% (inactive) | 104 | 105 | 89% (inactive) | 92.5 | 90.1 | 104% (inactive) | 100% (inactive) | 115% (inactive) | 113 | 113

Row | Structure (SMILES) | GFP response vs DMSO [1] | GFP response vs DMSO [1, 6] [%] | GFP response vs DMSO [1, 7] [%] | GFP response relative to DMSO [2] | GFP response relative to DMSO [2, 8] [%] | GFP response relative to DMSO [2, 9] [%] | GFP response vs DMSO [3] | GFP response, % of DMSO [4] | GFP response, % of DMSO [5] | GFP response, % of DMSO [5, 6] [%] | GFP response, % of DMSO [5, 7] [%]
17 | O=C1C=CC(=O)N1N(c1ccccc1)c1ccccc1 | 96.2% (inactive) | 90.7 | 87.1 | 209% (active) | 148 | 208 | 127% (inactive) | 114% (inactive) | 95.9% (inactive) | 88.9 | 79.8
18 | O=C1c2ccsc2SCCN1Cc1ccccc1Cl | 94.2% (inactive) | 92 | 95.7 | 111% (inactive) | 102 | 114 | 90.5% (inactive) | 97.5% (inactive) | 93% (inactive) | 93.8 | 90.7
19 | Cc1ccc(NC(=S)N/N=C/c2c(C)[nH]c3ccccc23)cc1 | 97.4% (inactive) | 97 | 97.9 | 101% (inactive) | 93.6 | 104 | 104% (inactive) | 90.1% (inactive) | 104% (inactive) | 108 | 100
20 | Cc1ccc(C(=O)Oc2oc(-c3ccccc3)nc2C=Nc2ccc(N(C)C)cc2)cc1 | 98.2% (inactive) | 99.4 | 98.8 | 94.9% (inactive) | 98.2 | 93 | 105% (inactive) | 101% (inactive) | 113% (inactive) | 114 | 114
21 | Fc1ccccc1-c1nc(NCCCN2CCOCC2)c2ccccc2n1 | 94.4% (inactive) | 93.6 | 95.6 | 101% (inactive) | 99.2 | 98.3 | 96.2% (inactive) | 98.5% (inactive) | 96.9% (inactive) | 97.2 | 97.3
22 | COc1ccc(-c2csc(Nc3ncccc3C)n2)cc1 | 95.6% (inactive) | 92.1 | 95.3 | 107% (inactive) | 104 | 109 | 98.3% (inactive) | 88.6% (inactive) | 103% (inactive) | 105 | 99.7
23 | CCCCN(CC)S(=O)(=O)c1ccc(C(=O)Nc2nnc(COC)o2)cc1 | 96.6% (inactive) | 96.7 | 98.1 | 100% (inactive) | 99.3 | 99.5 | 97.5% (inactive) | 103% (inactive) | 102% (inactive) | 100 | 101
24 | COc1ccc(-c2cc(C(F)(F)F)nc(N3CCOCC3)n2)cc1OC | 100% (inactive) | 100 | 98.4 | 101% (inactive) | 101 | 102 | 126% (inactive) | 99.5% (inactive) | 110% (inactive) | 114 | 109
25 | Cc1cc(N)n2ncc(-c3ccccc3)c2n1 | 95.6% (inactive) | 95.1 | 94 | 106% (inactive) | 102 | 106 | 105% (inactive) | 89.4% (inactive) | 101% (inactive) | 101 | 98.5
26 | O=C(N/N=C/c1ccc(F)cc1)c1ccc(Br)cc1 | 99.6% (inactive) | 98.6 | 98 | 111% (inactive) | 109 | 109 | 96.8% (inactive) | 99.6% (inactive) | 102% (inactive) | 101 | 87
27 | COc1cccc2c1Oc1ncccc1N(C(=O)CCC(=O)NCc1cccc(C)c1)C2 | 98.4% (inactive) | 98.6 | 99.2 | 97.9% (inactive) | 97.6 | 98.3 | 100% (inactive) | 97.6% (inactive) | 105% (inactive) | 106 | 104
28 | Cn1c(=O)c2ccccc2n(Cc2cccc(F)c2)c1=O | 97.6% (inactive) | 97.8 | 97.3 | 104% (inactive) | 101 | 105 | 103% (inactive) | 101% (inactive) | 94.4% (inactive) | 95.8 | 93.8
29 | Cc1ccc(S(=O)(=O)N(CC(=O)Nc2cccnc2)c2ccccc2C)cc1 | 104% (inactive) | 100 | 105 | 97% (inactive) | 95.9 | 97.3 | 105% (inactive) | 98.6% (inactive) | 94.4% (inactive) | 92 | 94.4
30 | CC[n+]1c(/C=C/c2ccc(N(C)C)cc2)ccc2ccccc21 | 99.4% (inactive) | 96.6 | 96.5 | 105% (inactive) | 104 | 106 | 118% (inactive) | 101% (inactive) | 97.3% (inactive) | 97.4 | 96.8
31 | CC1=NOC(=O)/C1=C\c1ccc(-c2cc(Cl)ccc2Cl)o1 | 97.1% (inactive) | 93.9 | 91.6 | 195% (active) | 176 | 186 | 118% (inactive) | 100% (inactive) | 114% (inactive) | 121 | 102
